Measurements of several laboratories.
Lines come from different studies, so protocols differ.
MC1R: Melanocyte-stimulating hormone receptor (MC1R, Homo sapiens, UniProt Q01726)
TAOK1: Serine/threonine-protein kinase TAO1 (TAOK1, Homo sapiens, UniProt Q7L7X3)
ADORA3: Adenosine receptor A3 (ADORA3, Homo sapiens, UniProt P0DMS8)

SMILES | target | test | test system | setting | quantity | result
CCCC[C@H](NC(C)=O)C(=O)N[C@H]1CC(=O)NCCCC[C@@H](C(=O)N2CCC[C@@H]2C(=O)N[C@@H](C(=O)N2CCC[C@@H]2C(N)=O)C(C)C)NC(=O)[C@H](Cc2c[nH]c3ccccc23)NC(=O)[C@H](CCCNC(=N)N)NC(=O)[C@@H](Cc2ccccc2)NC(=O)[C@@H]2CCCN2C1=O | MC1R | cAMP, agonist | – | – | Emax | 102%
Cc1cc(S(=O)(=O)N[C@H]2CC[C@H](CN3CCN(c4ccc(C5CCC(=O)NC5=O)cc4F)CC3)CC2)ccc1Nc1ncc(C(F)(F)F)c(N2CCC[C@](C)(O)C2)n1 (some centres unmarked) | TAOK1 | binding, competition with immobilised ligand | – | 1 µM | remaining binding | 72%
CC(=O)N[C@@H](CCCNC(=N)N)C(=O)N[C@H]1CSSC[C@@H](C(N)=O)NC(=O)[C@H](Cc2c[nH]c3ccccc23)NC(=O)[C@H](CCCNC(=N)N)NC(=O)[C@@H](Cc2ccccc2)NC(=O)[C@H](Cc2c[nH]cn2)NC(=O)[C@@H](C)NC1=O | Melanocortin receptor 3 (MC3R, Homo sapiens, UniProt P41968) | cAMP, agonist | CHO-K1 | – | Emax | 88%
C#Cc1cc(-c2cc(Nc3nc(N[C@@H](C)c4ccc(F)cn4)ncc3Cl)n[nH]2)ccc1C=O | Ribosomal protein S6 kinase alpha-2 (RPS6KA2, Homo sapiens, UniProt Q15349) | enzyme activity, inhibitor | – | 0.2 µM | inhibition | 39%
C1=C/COCc2cc(ccc2OCCN2CCCC2)Nc2nccc(n2)-c2cccc(c2)COC/1 | Protein kinase C delta type (PRKCD, Homo sapiens, UniProt Q05655) | binding | – | 0.1 µM | remaining binding | 100%
Cc1cc(O)c(-c2ccc([C@@H](C)CN(C)C)cc2)c2c1[nH]c(=O)c1sccc12 | Wee1-like protein kinase (WEE1, Homo sapiens, UniProt P30291) | enzyme activity, inhibitor | – | 0.1 µM | inhibition | 7.11%
NC/C(=C\F)COc1cccc(Cn2c(=S)[nH]c(=O)c3[nH]cnc32)c1 | ADORA3 | ligand displacement, radioligand | – | 10 µM | inhibition | < 50%
COc1ccc2oc(-c3ccc4nc(N)oc4c3)c/c(=N\c3ccccc3NC(=O)CCN)c2c1 | Epidermal growth factor receptor (EGFR, Homo sapiens, UniProt P00533, L858R) | binding | – | 1 µM | remaining binding | 92%
CCCC[C@H](NC(C)=O)C(=O)N[C@@H](C)C(=O)N[C@@H](Cc1c[nH]cn1)C(=O)N[C@@H](Cc1ccccc1)C(=O)N[C@@H](CCCNC(=N)N)C(=O)N[C@H](Cc1c[nH]c2ccccc12)C(=O)N[C@@H](CC(=O)O)C(=O)N[C@@H](CCCNC(=N)N)C(=O)N[C@@H](Cc1ccccc1)C(=O)N[C@@H](C(=O)N1CCC[C@@H]1C(N)=O)C(C)C | MC1R | cAMP, agonist | – | – | Emax | 100%
CCCCC(=O)Nc1ccc(-c2ccc3ncn(CCC)c(=O)c3c2)cn1 | Calcium/calmodulin-dependent protein kinase type 1B (PNCK, Homo sapiens, UniProt Q6P2M8) | binding, competition with immobilised ligand | – | 0.5 µM | remaining binding | 85%
CNS(=O)(=O)c1ccc(Nc2ncc(C(F)(F)F)c(N3CCC[C@](C)(O)C3)n2)c(C)c1 | TAOK1 | binding, competition with immobilised ligand | – | 1 µM | remaining binding | 5.3%
Cc1cc2c(C(N)=O)c(N)n(-c3c(C)ccc(O)c3C)c2nc1C | Serine/threonine-protein kinase B-raf (BRAF, Homo sapiens, UniProt P15056) | enzyme activity, inhibitor, ADP detection | – | 0.3704 µM | inhibition | 84%
CCN1/C(=C/C(C)=O)Sc2ccc(F)cc21 | ADORA3 | ligand displacement, radioligand | – | 10 µM | inhibition | 12.4%
N#Cc1ccc(NC(=O)Nc2ccccc2)cc1 | SRSF protein kinase 3 (SRPK3, Homo sapiens, UniProt Q9UPE1) | cell-free assay, competition with immobilised ligand | – | 25 µM | remaining binding | 9.7%
